18 compounds from ChEMBL document CHEMBL1144602, “Synthesis and in vitro binding studies of substituted piperidine naphthamides. Part I: Influence of the substitution on the basic nitrogen and the position of the amide on the affinity for D2L, D4.2, and 5-HT2A receptors” (Bioorg Med Chem Lett, 2007) can be followed below.

Assay [1] has as its target T1, D(2) dopamine receptor (Homo sapiens, UniProt P14416). As to the kind of experiment: Displacement of [3H]spiperone from human cloned dopamine D2L receptor at 1 uM. A digest of the protocol: (§1)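 Single-point screen at 1 µM, reported as percent inhibition of radioligand binding: [3H]ketanserin at native rat 5-HT2A, [3H]nemonapride at human D4.2, [3H]spiperone at human D2L.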

In a further assay the target is T2, D(4) dopamine receptor (Homo sapiens, UniProt P21917).
T2 sequence (P21917 whole entry): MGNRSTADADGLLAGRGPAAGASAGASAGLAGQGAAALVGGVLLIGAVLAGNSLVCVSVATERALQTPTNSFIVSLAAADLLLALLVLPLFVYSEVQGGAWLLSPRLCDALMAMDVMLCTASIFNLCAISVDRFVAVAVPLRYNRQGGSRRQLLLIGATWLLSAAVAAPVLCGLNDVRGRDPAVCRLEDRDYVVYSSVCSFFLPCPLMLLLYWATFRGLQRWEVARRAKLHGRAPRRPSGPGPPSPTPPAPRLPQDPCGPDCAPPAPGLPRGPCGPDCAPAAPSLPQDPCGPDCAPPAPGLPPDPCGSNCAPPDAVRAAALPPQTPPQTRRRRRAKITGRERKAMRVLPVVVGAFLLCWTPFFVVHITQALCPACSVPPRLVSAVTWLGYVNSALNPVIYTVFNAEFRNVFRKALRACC
As to the kind of experiment: Displacement of [3H]nemonapride from human cloned dopamine D4.2 receptor. A digest of the protocol:
(§2)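 Radioligands were [3H]ketanserin for native rat 5-HT2A, [3H]nemonapride for cloned human D4.2 and [3H]spiperone for cloned human D2L. Ki was determined only for compounds giving >50% inhibition in a 1 µM screen. Values are mean ± SD, n ≥ 2 unless noted.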
(In general: Displacement assays read how much labelled ligand stays bound in the presence of the test substance.)

Assay [2] deals with T3, D(4) dopamine receptor (Homo sapiens) (UniProt P21917).
T3 sequence (whole entry): T2 sequence (P21917 whole entry)
Kind of assay: Displacement of [3H]nemonapride from human cloned dopamine D4.2 receptor at 1 uM. The gist of the method: as §1

The target in assay [3] is 5-hydroxytryptamine receptor 2A (Rattus norvegicus) (UniProt P14842). Kind of assay: Displacement of [3H]ketanserin from rat cloned 5HT2A receptor at 1 uM.
Assay [4] deals with T1, D(2) dopamine receptor. Kind of assay: Displacement of [3H]spiperone from human cloned dopamine D2L receptor. A digest of the protocol:
as §2

Sequence of 5-hydroxytryptamine receptor 2A (Rattus norvegicus) (P14842 whole entry): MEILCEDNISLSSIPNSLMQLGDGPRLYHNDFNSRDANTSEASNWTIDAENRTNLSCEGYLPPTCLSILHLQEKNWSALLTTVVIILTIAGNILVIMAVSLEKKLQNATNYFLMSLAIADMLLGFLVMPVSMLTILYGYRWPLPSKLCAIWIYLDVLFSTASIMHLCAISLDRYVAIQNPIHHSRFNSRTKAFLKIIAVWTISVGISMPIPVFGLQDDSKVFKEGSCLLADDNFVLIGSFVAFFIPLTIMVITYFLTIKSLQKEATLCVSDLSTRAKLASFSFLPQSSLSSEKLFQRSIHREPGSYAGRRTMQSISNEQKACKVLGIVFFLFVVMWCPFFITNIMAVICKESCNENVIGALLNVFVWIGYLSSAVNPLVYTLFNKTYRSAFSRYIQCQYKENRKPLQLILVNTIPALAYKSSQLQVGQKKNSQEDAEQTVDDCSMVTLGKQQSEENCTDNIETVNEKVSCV
T1 sequence (P14416 whole entry): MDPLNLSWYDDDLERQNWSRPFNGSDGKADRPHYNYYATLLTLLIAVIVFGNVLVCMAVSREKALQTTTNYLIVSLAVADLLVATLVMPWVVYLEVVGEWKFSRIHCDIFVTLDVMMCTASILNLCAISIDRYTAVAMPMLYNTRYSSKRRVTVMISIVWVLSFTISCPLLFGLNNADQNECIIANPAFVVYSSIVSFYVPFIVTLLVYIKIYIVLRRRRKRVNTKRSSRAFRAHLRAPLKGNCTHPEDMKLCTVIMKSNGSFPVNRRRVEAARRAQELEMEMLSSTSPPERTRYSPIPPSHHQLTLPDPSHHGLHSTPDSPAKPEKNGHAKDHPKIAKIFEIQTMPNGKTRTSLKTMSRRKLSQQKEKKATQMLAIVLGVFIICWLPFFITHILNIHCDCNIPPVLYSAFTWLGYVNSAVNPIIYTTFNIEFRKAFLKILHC

What is called Ki is the dissociation constant of the complex between target and ligand, obtained from inhibition or displacement. A high value points to lower affinity. On D(2) dopamine receptor [1], `O=C(NC1CCN(CCCCc2ccccc2)CC1)c1ccc2ccccc2c1` came in with an Activity of 22%. Moreover, the Ki at D(4) dopamine receptor amounted to 281 nM.
With `O=C(NC1CCN(CC[C@H](O)c2ccccc2)CC1)c1cccc2ccccc12`, the Activity came out at 0% at D(2) dopamine receptor [1] and 45% in assay [2].
For the compound `O=C(c1cccc2ccccc12)N1CCC(NCCCc2ccccc2)CC1`, the Activity at D(2) dopamine receptor [1] was found to be 0%; in assay [3], 35%; in assay [2], 52%.
For the compound `O=C(NC1CCN(CCCCc2ccccc2)CC1)c1cccc2ccccc12`, the Activity on D(2) dopamine receptor [1] is 18%. The Ki on D(4) dopamine receptor was 362 nM.
As to `O=C(c1ccc2ccccc2c1)N1CCC(NCCCc2ccccc2)CC1`, the Activity at D(2) dopamine receptor [1] came to 0%; in assay [3] it was 41%. Affinity on D(4) dopamine receptor was put at a Ki of 222 nM.
At D(2) dopamine receptor [1], `O=C(NC1CCN(CCCc2ccccc2)CC1)c1ccc2ccccc2c1` returned an Activity of 13%. The affinity on D(4) dopamine receptor, expressed as Ki, was 63 nM.
On D(4) dopamine receptor, `CC(c1ccccc1)N1CCC(NC(=O)c2ccc3ccccc3c2)CC1` (centres undefined) gave a Ki of 29 nM.
Take `O=C(NC1CCN(Cc2ccccc2)CC1)c1cccc2ccccc12`: the Ki at D(2) dopamine receptor [4] is above 1000 nM; on D(4) dopamine receptor, 162 nM.
Consider `O=C(NC1CCN(CCc2ccccc2)CC1)c1ccc2ccccc2c1`, for which the Activity on D(2) dopamine receptor [1] came to 7%. At D(4) dopamine receptor, this compound registered a Ki of 139 nM.
In turn, `O=C(c1ccc2ccccc2c1)N1CCC(NCC[C@H](O)c2ccccc2)CC1` yielded an Activity in assay [2] of 49%.
On to `O=C(c1ccc2ccccc2c1)N1CCC(NCc2ccccc2)CC1`, for which the Activity was determined as 0% at D(2) dopamine receptor [1] and 8% in assay [3]. The compound further had a Ki at D(4) dopamine receptor of 167 nM.
For the compound `O=C(c1cccc2ccccc12)N1CCC(NCCc2ccccc2)CC1`, the Activity worked out at 0% at D(2) dopamine receptor [1] and 16% in assay [2].
For `CC(c1ccccc1)N1CCC(NC(=O)c2cccc3ccccc23)CC1` (centres undefined) the same measures were 11% and 21%.
`O=C(c1ccc2ccccc2c1)N1CCC(NCCc2ccccc2)CC1`: the Activity at D(2) dopamine receptor [1] came to 0%; in assay [3] it was 50%. At D(4) dopamine receptor, this compound registered a Ki of 210 nM.
Regarding `O=C(c1cccc2ccccc12)N1CCC(NCc2ccccc2)CC1`, the Activity is 0% at D(2) dopamine receptor [1], 10% in assay [3] and 1% in assay [2].
Take `O=C(NC1CCN(CCc2ccccc2)CC1)c1cccc2ccccc12`: the Activity on D(2) dopamine receptor [1] was 3%. The Ki at D(4) dopamine receptor came to 230 nM.
The matching figures for `O=C(NC1CCN(CCCc2ccccc2)CC1)c1cccc2ccccc12`: 9% and 71 nM.
In the case of `O=C(NC1CCN(Cc2ccccc2)CC1)c1ccc2ccccc2c1`, the Ki at D(2) dopamine receptor [4] was above 1000 nM; at D(4) dopamine receptor, 11 nM.
